# Tests used:
# Rhizopus arrhizus [1] = assay: Antifungal activity against Rhizopus oryzae 05-203111 after 48 to 72 hrs; format: functional
# In short: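 After the broth microdilution MIC read, suspension from every well without visible growth was plated onto Sabouraud dextrose agar and incubated at 35°C, up to 7 days for molds. MFC was taken as the lowest drug concentration with no colonies.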
# Aspergillus fumigatus [2] = assay: Antifungal activity against Aspergillus fumigatus 05-203114 after 48 to 72 hrs; format: functional
# In short: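 CLSI M38-A2 broth microdilution for molds in RPMI 1640 with L-glutamine and no bicarbonate, buffered with 0.165 M MOPS to pH 7.0. Compounds were dissolved in water and tested at 0.175–87.5 μM final, 35°C, up to 7 days. MIC was read visually as 100% inhibition versus growth control. For MFC, clear wells were plated on SDA and the lowest concentration with no colonies taken. Each isolate was run in duplicate, two independent experiments.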
# Exophiala spinifera = assay: Antifungal activity against Exophiala spinifera 03-200803 after 24 to 72 hrs by broth microdilution method; format: functional
# In short: (§1)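 Mold isolates subcultured on potato dextrose agar, then tested by CLSI M38-A2 broth microdilution in RPMI 1640 (L-glutamine, no bicarbonate) buffered to pH 7.0 with 0.165 M MOPS. Compounds were dissolved in water and tested at a final 0.175–87.5 μM. Plates were incubated at 35°C. MIC was read visually as the lowest concentration giving 100% inhibition versus the growth control. Each isolate was run in duplicate in two independent experiments.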
# Fusarium solani = assay: Antifungal activity against Fusarium solani 04-203102 after 24 to 72 hrs by broth microdilution method; format: functional; in short: as §1
# [3] = Antifungal activity against Paecilomyces lilacinus 05-200601 after 24 to 72 hrs by broth microdilution method; format: functional; details: Purpureocillium lilacinum; in short: as §1
# Rhizopus arrhizus [4] = assay: Antifungal activity against Rhizopus oryzae 05-203111 after 24 to 72 hrs by broth microdilution method; format: functional; in short: as §1
# Pichia kudriavzevii [5] = assay: Antifungal activity against Candida krusei 04-202328 after 48 to 72 hrs; format: functional
# In short: (§2)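 CLSI M27-A3 broth microdilution for yeasts in RPMI 1640 with L-glutamine and no bicarbonate, buffered with 0.165 M MOPS to pH 7.0. Compounds were dissolved in water and tested at 0.175–87.5 μM final, 35°C. MIC was read visually at 24–72 h as 100% inhibition versus growth control. For MFC, 30 μl from clear wells went onto SDA at 35°C for 48–72 h, reading the lowest concentration without colonies. Duplicates, two independent runs.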
# Candida parapsilosis [6] = assay: Antifungal activity against Candida parapsilosis ATCC 22019 after 48 to 72 hrs; format: functional; details: Lodderomyces parapsilosis
# In short: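 MFC: after the MIC read, 30-μl aliquots from each well without visible growth were plated onto Sabouraud dextrose agar and incubated at 35°C. Reading was at 48–72 h for yeasts and up to 7 days for molds. MFC was the lowest concentration with no colonies.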
# Candida parapsilosis [7] = assay: Antifungal activity against Candida parapsilosis 04-202398 after 48 to 72 hrs; format: functional; details: Lodderomyces parapsilosis; in short: as §2
# Aspergillus fumigatus [8] = assay: Antifungal activity against Aspergillus fumigatus 05-203114 after 24 to 72 hrs by broth microdilution method; format: functional
# In short: (§3)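 Broth microdilution MIC per CLSI M27-A3 (yeasts) or M38-A2 (molds). RPMI 1640 with L-glutamine, without bicarbonate, buffered to pH 7.0 with 0.165 M MOPS. Final test range for the compounds was 0.175–87.5 μM. Incubation at 35°C with visual reading at 24–72 h. MIC was the lowest concentration giving 100% inhibition versus the growth control (azoles 50% or 100%, by organism). Each isolate was run in duplicate in two independent experiments.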
# Aspergillus flavus [9] = assay: Antifungal activity against Aspergillus flavus ATCC 204304 after 24 to 72 hrs by broth microdilution method; format: functional; in short: as §3
# Aspergillus flavus [10] = assay: Antifungal activity against Aspergillus flavus 05-203758 after 24 to 72 hrs by broth microdilution method; format: functional; in short: as §3
# Aspergillus terreus = assay: Antifungal activity against Aspergillus terreus 05-202844 after 24 to 72 hrs by broth microdilution method; format: functional; in short: as §3
# Lomentospora prolificans = assay: Antifungal activity against Scedosporium prolificans 05-203060 after 24 to 72 hrs by broth microdilution method; format: functional; in short: as §1
# Scedosporium apiospermum = assay: Antifungal activity against Scedosporium apiospermum 05-203100 after 24 to 72 hrs by broth microdilution method; format: functional; in short: as §1
# [11] = system: Cunninghamella bertholletiae; assay: Antifungal activity against Cunninghamella bertholletiae 99-12187 after 24 to 72 hrs by broth microdilution method; format: functional; in short: as §3
# Lichtheimia corymbifera = assay: Antifungal activity against Absidia corymbifera 04-200170 after 24 to 72 hrs by broth microdilution method; format: functional; in short: as §3
# Aspergillus fumigatus [12] = assay: Antifungal activity against Aspergillus fumigatus ATCC 204305 after 24 to 72 hrs by broth microdilution method; format: functional; in short: as §3
# [13] = system: Cryptococcus gattii species complex; assay: Antifungal activity against Cryptococcus gattii 05-200122 after 24 to 72 hrs by broth microdilution method; format: functional, Cryptococcus bacillisporus; in short: as §3
# Cryptococcus neoformans [14] = assay: Antifungal activity against Cryptococcus neoformans 05-202523 after 24 to 72 hrs by broth microdilution method; format: functional; in short: as §3
# Cryptococcus neoformans [15] = assay: Antifungal activity against Cryptococcus neoformans ATCC 90112 after 24 to 72 hrs by broth microdilution method; format: functional; in short: as §3
# Candida tropicalis [16] = assay: Antifungal activity against Candida tropicalis 04-202361 after 24 to 72 hrs by broth microdilution method; format: functional; in short: as §3
# Nakaseomyces glabratus [17] = assay: Antifungal activity against Candida glabrata 04-202345 after 24 to 72 hrs by broth microdilution method; format: functional; in short: as §3
# Candida parapsilosis [18] = assay: Antifungal activity against Candida parapsilosis 04-202398 after 24 to 72 hrs by broth microdilution method; format: functional; details: Lodderomyces parapsilosis; in short: as §3
# Pichia kudriavzevii [19] = assay: Antifungal activity against Candida krusei 04-202328 after 24 to 72 hrs by broth microdilution method; format: functional; in short: as §3
# Candida parapsilosis [20] = assay: Antifungal activity against Candida parapsilosis ATCC 22019 after 24 to 72 hrs by broth microdilution method; format: functional; details: Lodderomyces parapsilosis; in short: as §3
# Pichia kudriavzevii [21] = assay: Antifungal activity against Candida krusei ATCC 6258 after 24 to 72 hrs by broth microdilution method; format: functional; in short: as §3
# Candida albicans [22] = assay: Antifungal activity against Candida albicans ATCC 10231 after 24 to 72 hrs by broth microdilution method; format: functional; in short: as §3
# Candida albicans [23] = assay: Antifungal activity against Candida albicans ATCC 90028 after 24 to 72 hrs by broth microdilution method; format: functional; in short: as §3
# [24] = Antifungal activity against Exophiala jeanselmei 03-200268 after 24 to 72 hrs by broth microdilution method; format: functional; in short: as §3
# Cryptococcus neoformans [25] = assay: Antifungal activity against Cryptococcus neoformans after 24 to 72 hrs by broth microdilution method; format: functional; in short: as §3
# [26] = system: Cryptococcus gattii species complex; assay: Antifungal activity against Cryptococcus gattii after 24 to 72 hrs by broth microdilution method; format: functional, Cryptococcus bacillisporus; in short: as §3
# Candida albicans [27] = assay: Antifungal activity against Candida albicans after 24 to 72 hrs by broth microdilution method; format: functional; in short: as §2
# Candida tropicalis [28] = assay: Antifungal activity against Candida tropicalis after 24 to 72 hrs by broth microdilution method; format: functional; in short: as §3
# Nakaseomyces glabratus [29] = assay: Antifungal activity against Candida glabrata after 24 to 72 hrs by broth microdilution method; format: functional; in short: as §3
# Candida parapsilosis [30] = assay: Antifungal activity against Candida parapsilosis after 24 to 72 hrs by broth microdilution method; format: functional; details: Lodderomyces parapsilosis; in short: as §3
# Pichia kudriavzevii [31] = assay: Antifungal activity against Candida krusei after 24 to 72 hrs by broth microdilution method; format: functional; in short: as §3
# Candida dubliniensis = assay: Antifungal activity against Candida dubliniensis after 24 to 72 hrs by broth microdilution method; format: functional; in short: as §3
# [32] = system: Meyerozyma guilliermondii; assay: Antifungal activity against Candida guilliermondii after 24 to 72 hrs by broth microdilution method; format: functional; in short: as §3
# Clavispora lusitaniae = assay: Antifungal activity against Candida lusitaniae after 24 to 72 hrs by broth microdilution method; format: functional; in short: as §3
smiles,measurement,setting,value
[Cl-].[Cl-].c1ccc(CCCc2cc[n+](CCCCCCCCCCCC[n+]3ccc(CCCc4ccccc4)cc3)cc2)cc1,MFC,Rhizopus arrhizus [1],1.74 mg/L
same,MFC,Aspergillus fumigatus [2],55.8 mg/L
same,MIC,Exophiala spinifera,1.74 mg/L
same,MIC,Fusarium solani,27.9 mg/L
same,MIC,[3],> 55.8 mg/L
same,MIC,Rhizopus arrhizus [4],0.87 mg/L
same,MFC,Pichia kudriavzevii [5],27.9 mg/L
same,MFC,Candida parapsilosis [6],1.74 mg/L
same,MFC,Candida parapsilosis [7],> 55.8 mg/L
same,MIC,Aspergillus fumigatus [8],13.9 mg/L
same,MIC,Aspergillus flavus [9],55.8 mg/L
same,MIC,Aspergillus flavus [10],> 55.8 mg/L
same,MIC,Aspergillus terreus,1.74 mg/L
same,MIC,Lomentospora prolificans,> 55.8 mg/L
same,MIC,Scedosporium apiospermum,> 55.8 mg/L
same,MIC,[11],27.9 mg/L
same,MIC,Lichtheimia corymbifera,> 55.8 mg/L
same,MIC,Aspergillus fumigatus [12],27.9 mg/L
same,MIC,[13],1.74 mg/L
same,MIC,Cryptococcus neoformans [14],27.9 mg/L
same,MIC,Cryptococcus neoformans [15],1.74 mg/L
same,MIC,Candida tropicalis [16],0.87 mg/L
same,MIC,Nakaseomyces glabratus [17],0.87 mg/L
same,MIC,Candida parapsilosis [18],55.8 mg/L
same,MIC,Pichia kudriavzevii [19],13.9 mg/L
same,MIC,Candida parapsilosis [20],0.87 mg/L
same,MIC,Pichia kudriavzevii [21],13.9 mg/L
same,MIC,Candida albicans [22],1.74 mg/L
same,MIC,Candida albicans [23],1.74 mg/L
same,MIC,[24],1.74 mg/L
CCC(C)n1ncn(-c2ccc(N3CCN(c4ccc(OCC5COC(Cn6cncn6)(c6ccc(Cl)cc6Cl)O5)cc4)CC3)cc2)c1=O (stereo not given) [ITRACONAZOLE],MIC,Cryptococcus neoformans [25],0.06 mg/L
same,MIC50,Cryptococcus neoformans [25],0.06 mg/L
same,MIC90,Cryptococcus neoformans [25],0.125 mg/L
same,MIC,[26],0.07 mg/L
same,MIC50,[26],0.06 mg/L
same,MIC90,[26],0.125 mg/L
same,MIC,Candida albicans [27],0.07 mg/L
same,MIC50,Candida albicans [27],0.04 mg/L
same,MIC90,Candida albicans [27],0.09 mg/L
same,MIC,Candida tropicalis [28],0.11 mg/L
same,MIC50,Candida tropicalis [28],0.125 mg/L
same,MIC90,Candida tropicalis [28],0.25 mg/L
same,MIC,Nakaseomyces glabratus [29],1.15 mg/L
same,MIC50,Nakaseomyces glabratus [29],0.5 mg/L
same,MIC90,Nakaseomyces glabratus [29],16 mg/L
same,MIC,Candida parapsilosis [30],0.07 mg/L
same,MIC50,Candida parapsilosis [30],0.06 mg/L
same,MIC90,Candida parapsilosis [30],0.125 mg/L
same,MIC,Pichia kudriavzevii [31],0.33 mg/L
same,MIC50,Pichia kudriavzevii [31],0.25 mg/L
same,MIC90,Pichia kudriavzevii [31],0.5 mg/L
same,MIC,Candida dubliniensis,0.028 mg/L
same,MIC50,Candida dubliniensis,0.03 mg/L
same,MIC90,Candida dubliniensis,0.06 mg/L
same,MIC,[32],0.5 mg/L
same,MIC50,[32],0.5 mg/L
same,MIC90,[32],1 mg/L
same,MIC,Clavispora lusitaniae,0.09 mg/L
same,MIC50,Clavispora lusitaniae,0.06 mg/L
same,MIC90,Clavispora lusitaniae,0.25 mg/L

# Reference: ChEMBL document CHEMBL1629527, “In vitro antifungal activities of bis(alkylpyridinium)alkane compounds against pathogenic yeasts and molds” (Antimicrob Agents Chemother, 2010)
